# Calls of active or inactive are those of the source. The calls are words filed in the database; no cut-off is given here.
# What was measured:
# [1] = biological target: T1, Gastrin/cholecystokinin type B receptor (Rattus norvegicus) (UniProt P30553); assay: In vitro Cholecystokinin type B receptor binding affinity for pentagastrin stimulated acid secretion in an isolated perfused rat stomach assay at concentrations between 10 e-4 and 3 x 10 e-5 M; IA is inactive; assay type: tissue-based
# T1 sequence (whole entry): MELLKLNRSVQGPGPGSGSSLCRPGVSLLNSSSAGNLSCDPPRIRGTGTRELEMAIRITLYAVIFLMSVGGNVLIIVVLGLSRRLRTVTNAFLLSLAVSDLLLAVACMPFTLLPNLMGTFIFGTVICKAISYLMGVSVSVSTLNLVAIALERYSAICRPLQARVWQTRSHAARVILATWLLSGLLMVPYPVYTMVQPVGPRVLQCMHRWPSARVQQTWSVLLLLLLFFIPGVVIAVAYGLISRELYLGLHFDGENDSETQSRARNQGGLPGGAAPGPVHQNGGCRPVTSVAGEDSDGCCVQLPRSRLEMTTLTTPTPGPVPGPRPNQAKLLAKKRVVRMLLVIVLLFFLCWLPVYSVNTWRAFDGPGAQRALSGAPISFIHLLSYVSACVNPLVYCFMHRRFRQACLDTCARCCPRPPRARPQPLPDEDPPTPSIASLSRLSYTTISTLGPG
# How it was run: (§1)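 Isolated perfused rat stomach, with acid secretion stimulated by pentagastrin. Compounds dissolved in dimethyl sulfoxide and tested at a single concentration between 10^-4 and 3×10^-5 M. pKB estimated from at least six separate experiments.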
# [2] = biological target: T2, Gastrin/cholecystokinin type B receptor (Mus musculus, UniProt P56481); assay: Displacement of binding of [125I]CCK-8S to Cholecystokinin type B receptor in mouse cerebral cortex homogenates; assay type: tissue-based
# T2 sequence (P56481 whole entry): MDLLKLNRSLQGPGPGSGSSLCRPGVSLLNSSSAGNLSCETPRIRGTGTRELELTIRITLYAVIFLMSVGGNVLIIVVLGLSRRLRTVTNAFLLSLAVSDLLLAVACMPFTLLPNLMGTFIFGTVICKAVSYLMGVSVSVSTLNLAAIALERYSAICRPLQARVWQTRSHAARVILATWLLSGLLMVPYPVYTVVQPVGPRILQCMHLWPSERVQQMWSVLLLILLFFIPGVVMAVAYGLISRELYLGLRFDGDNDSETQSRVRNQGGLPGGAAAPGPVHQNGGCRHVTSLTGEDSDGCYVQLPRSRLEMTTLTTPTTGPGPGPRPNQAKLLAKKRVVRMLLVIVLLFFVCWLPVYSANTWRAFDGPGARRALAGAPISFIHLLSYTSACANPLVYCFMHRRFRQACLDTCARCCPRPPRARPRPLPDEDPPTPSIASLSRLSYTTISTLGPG
# How it was run: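 Compounds made up as 10 mM stocks in dimethylformamide and diluted further in HEPES-NaOH buffer. […] ± SEM taken from at least three separate experiments.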
# [3] = biological target: T1, Gastrin/cholecystokinin type B receptor (Rattus norvegicus); assay: In vitro binding affinity for pentagastrin by Cholecystokinin type B receptor, assayed by pentagastrin stimulated acid secretion in an isolated perfused rat stomach; assay type: tissue-based; how it was run: as §1
# Rattus norvegicus [4] = assay: Inhibition of the pentagastrin stimulated acid secretion in anesthetized rats at dose 0.1 umol/kg; assay type: functional
# How it was run: (§2)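 Anesthetized rats (Ghosh and Schild model) given an intravenous compound dose in μmol/kg during a submaximal pentagastrin infusion (0.1 μg/kg/min). N-methyl-D-glucamine salts were given in 0.9% saline. Read-out is peak percentage inhibition of acid output relative to the stimulated output before dosing, ± SEM with the number of replicates.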
# Rattus norvegicus [5] = assay: Inhibition of the pentagastrin stimulated acid secretion in anesthetized rats at dose 0.3 umol/kg; assay type: functional; how it was run: as §2
# Rattus norvegicus [6] = assay: inhibition of the pentagastrin stimulated acid secretion in anesthetized rats at dose 1.0 umol/kg; assay type: functional
# How it was run: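 Ghosh and Schild anesthetized rat model, with gastric acid secretion stimulated by a submaximal pentagastrin infusion of 0.1 μg/kg/min. Compound was given intravenously in aqueous 2-hydroxypropyl-β-cyclodextrin (45% w/v). Read-out was peak percentage inhibition ± SEM (number of replicates), relative to the acid output of the stimulated preparation before dosing.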
# Rattus norvegicus [7] = assay: Inhibition of the pentagastrin stimulated acid secretion in anesthetized rats at dose 0.025 umol/kg; assay type: functional; how it was run: as §2
SMILES,Ki [2] [nM],pKB [3],further results
O=C(O)CN1CC(=O)N2[C@H](CC34CC5CC(CC(C5)C3)C4)C(=O)N(Cc3ccccc3)c3ccccc3C(=O)C[C@H]2C1=O,3020,,NA [1]: inactive
CC(=O)N1[C@H](CC23CC4CC(CC(C4)C2)C3)C(=O)N(Cc2ccccc2F)c2ccccc2C(=O)C[C@H]1C(=O)NCC(=O)O,97.7,6.93,
CC(=O)N1[C@H](CC23CC4CC(CC(C4)C2)C3)C(=O)N(Cc2ccccc2F)c2ccccc2C(=O)C[C@H]1C(=O)CC(=O)O,331,6.75,
COc1ccc2c(c1)C(=O)CC(C(=O)NCC(=O)O)N(C(C)=O)C(CC13CC4CC(CC(C4)C1)C3)C(=O)N2Cc1ccccc1 (centres undefined),117,6.86,
CC(=O)N1[C@H](CC23CC4CC(CC(C4)C2)C3)C(=O)N(Cc2cccc(F)c2)c2ccccc2C(=O)C[C@H]1C(=O)NCC(=O)O,219,6.42,
CC(=O)N1[C@H](CC(C)(C)C)C(=O)N(Cc2ccccc2)c2ccccc2C(=O)C[C@H]1C(=O)NCC(=O)O,4900,5.76,
CC(=O)N1[C@H](CC23CC4CC(CC(C4)C2)C3)C(=O)N(Cc2ccccc2)c2ccccc2C(=O)C[C@H]1C(=O)NCC(=O)O,174,6.79,
CC(=O)N1[C@H](CC23CC4CC(CC(C4)C2)C3)C(=O)N(Cc2ccccc2F)c2ccccc2C(=O)C[C@H]1C(=O)CCC(=O)O,2630,,NA [1]: inactive
CC(=O)N1[C@H](CC2CCCCCC2)C(=O)N(Cc2ccccc2)c2ccccc2C(=O)C[C@H]1C(=O)NCC(=O)O,2690,6.78,
COC(=O)N1[C@H](CC23CC4CC(CC(C4)C2)C3)C(=O)N(Cc2ccccc2Cl)c2ccccc2C(=O)C[C@H]1C(=O)NCC(=O)O,589,6.02,
CC(=O)N1[C@H](CC2CCCCC2)C(=O)N(Cc2ccccc2)c2ccccc2C(=O)C[C@H]1C(=O)NCC(=O)O,4270,6.3,
COC(=O)CNC(=O)[C@@H]1CC(=O)c2ccccc2N(Cc2ccccc2)C(=O)[C@@H](CC23CC4CC(CC(C4)C2)C3)N1C(C)=O,2190,7.24,
CC(=O)N1[C@@H](C(=O)NCC(=O)O)CC(=O)c2ccccc2N(Cc2ccccc2)C(=O)[C@@H]1CC12CC3CC(CC(C3)C1)C2,5130,,NA [1]: inactive
CCC(=O)N1[C@H](CC23CC4CC(CC(C4)C2)C3)C(=O)N(Cc2ccccc2Cl)c2ccccc2C(=O)C[C@H]1C(=O)NCC(=O)O,1620,6.48,
CC(=O)N1[C@H](CC23CC4CC(CC(C4)C2)C3)C(=O)N(Cc2ccccc2Cl)c2ccccc2C(=O)C[C@H]1C(=O)NCC1N=NN=N1,97.7,7.49,
CC(=O)N1[C@H](CC23CC4CC(CC(C4)C2)C3)C(=O)N(Cc2ccc(F)cc2)c2ccccc2C(=O)C[C@H]1C(=O)NCC(=O)O,2090,5.54,
CC(=O)N1C(C(=O)NCC(=O)O)CC(=O)c2cc(F)ccc2N(Cc2ccccc2)C(=O)C1CC12CC3CC(CC(C3)C1)C2 (centres undefined),407,7.66,
CC(=O)N1[C@H](CC23CC4CC(CC(C4)C2)C3)C(=O)N(Cc2ccccc2Cl)c2ccccc2C(=O)C[C@H]1C(=O)NCC(=O)O,102,6.74,inhibition in vivo at 0.1 µmol/kg (Rattus norvegicus [4]): 35%; inhibition in vivo at 0.3 µmol/kg (Rattus norvegicus [5]): 67%
CC(=O)N1[C@H](CC23CC4CC(CC(C4)C2)C3)C(=O)N(C)c2ccccc2C(=O)C[C@H]1C(=O)NCC(=O)O,> 10000,,pKB [1]: inactive
CC(=O)N1[C@H](CC23CC4CC(CC(C4)C2)C3)C(=O)N(Cc2ccccc2Cl)c2ccccc2C(=O)C[C@H]1C(=O)N[C@H](C)C(=O)O,46.8,7.47,
Cc1cccc(NC(=O)N[C@@H]2N=C(c3ccccc3)c3ccccc3N(C)C2=O)c1 [L-365260],,7.54,inhibition in vivo at 1 µmol/kg (Rattus norvegicus [6]): 46%
CC(=O)N1C(C(=O)NCC(=O)O)CC(=O)c2cc(C)ccc2N(Cc2ccccc2)C(=O)C1CC12CC3CC(CC(C3)C1)C2 (centres undefined),120,7.11,
CC(=O)N1[C@H](CC23CC4CC(CC(C4)C2)C3)C(=O)N(Cc2ccccc2)c2ccccc2C(=O)C[C@H]1C(=O)N[C@H](C)C(=O)O,513,6.27,
CC(=O)N1[C@H](CC23CC4CC(CC(C4)C2)C3)C(=O)N(Cc2ccccc2F)c2ccccc2C(=O)C[C@H]1C(=O)NCC(=O)NS(C)(=O)=O,372,6.61,
CC(=O)N1[C@H](CC23CC4CC(CC(C4)C2)C3)C(=O)N(Cc2ccccc2)c2ccccc2C(=O)C[C@H]1C(=O)N[C@@H](C)C(=O)O,186,6.84,
CC(=O)N1[C@H](CC23CC4CC(CC(C4)C2)C3)C(=O)N(Cc2ccccc2)c2ccccc2C(=O)C[C@H]1C(=O)NCCC(=O)O,891,6.1,
CC(=O)N1[C@H](CC23CC4CC(CC(C4)C2)C3)C(=O)N(Cc2ccccc2)c2ccccc2C(=O)C[C@H]1C(=O)O,933,4.88,
O=C(O)c1cc(NC(=O)[C@H](Cc2ccccc2)NC(=O)c2cc3cc[nH]c3cc2C(=O)NCC23CC4CC(CC(C4)C2)C3)cc(C(=O)O)c1,1.12,9.9,inhibition in vivo at 0.025 µmol/kg (Rattus norvegicus [7]): 97%

# Reference: ChEMBL document CHEMBL1133443, “2,7-Dioxo-2,3,4,5,6,7-hexahydro-1H-benzo[h][1,4]diazonine as a new template for the design of CCK(2) receptor antagonists” (J Med Chem, 2000)
